Converted amounts (≈) assume the structure as drawn. Bounds are passed on as bounds.

A short description of data set [1]: Solubility of compound at pH 6.5. Type of data set: physicochemical. To be noted: buffer.
Data set [2] concerns the target T1, Coagulation factor XII (Homo sapiens) (UniProt P00748).
T1 sequence (whole entry): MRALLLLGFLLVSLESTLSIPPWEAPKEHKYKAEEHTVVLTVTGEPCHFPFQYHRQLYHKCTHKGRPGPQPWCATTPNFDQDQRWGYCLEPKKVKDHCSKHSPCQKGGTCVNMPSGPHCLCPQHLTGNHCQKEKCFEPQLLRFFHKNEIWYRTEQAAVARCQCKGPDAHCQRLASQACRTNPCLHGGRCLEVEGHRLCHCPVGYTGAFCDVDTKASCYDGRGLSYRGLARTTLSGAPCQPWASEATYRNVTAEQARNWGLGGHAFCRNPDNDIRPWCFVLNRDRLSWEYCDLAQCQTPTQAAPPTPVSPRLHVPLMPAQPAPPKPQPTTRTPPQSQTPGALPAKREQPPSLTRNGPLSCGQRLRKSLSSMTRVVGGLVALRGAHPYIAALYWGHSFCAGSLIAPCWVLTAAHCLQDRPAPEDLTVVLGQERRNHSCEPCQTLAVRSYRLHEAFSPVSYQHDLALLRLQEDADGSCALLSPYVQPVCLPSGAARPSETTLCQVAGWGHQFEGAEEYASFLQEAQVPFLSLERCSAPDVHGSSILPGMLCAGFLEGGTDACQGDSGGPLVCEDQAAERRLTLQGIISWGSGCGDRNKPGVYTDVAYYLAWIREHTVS
The experiment in a line: Inhibition of human factor 12a using S-2302 as substrate assessed as para-nitroaniline release at 50 uM preincubated for 10 mins followed by substrate addition measured after 30 mins by HPLC-UV analysis. The procedure, abridged:
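Human FXIIa 145 nM in 0.5 mM Tris-Imidazole, 0.15 M NaCl, pH 7.9, preincubated 10 min at 25 C with compound (DMSO). S-2302 (2.5 mM) added and hydrolysis run 30 min, then stopped with 10% acetic acid. Wells diluted 1:1 in acetonitrile. Released p-NA quantified by C18 HPLC-UV at 375 nm (AUC). % inhibition = [1-(AUCdrug/AUCvehicle)]*100.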

In data set [3] the target is Plasma kallikrein (Homo sapiens) (UniProt P03952). Nature of the data set: Inhibition of human plasma kallikrein using S-2302 as substrate at 100 uM preincubated for 10 mins followed by substrate addition measured for 5 mins by microplate reader analysis. Type of data set: cell-free. The method, boiled down:
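Human plasma kallikrein 50 nM in 0.05 M Tris-HCl, 0.5 mM EDTA, 0.05% Tween 20, 0.15 M NaCl, pH 7.4. 10 min preincubation with compound at 25 C, then S-2302 (4 mM). OD405 read continuously for 5 min. % inhibition = [1-(slope inhibitor/slope vehicle)]*100.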

Data set [4] deals with Prothrombin (Homo sapiens) (UniProt P00734). The experiment in a line: Inhibition of human thrombin using S-2238 as substrate at 100 uM preincubated for 10 mins followed by substrate addition measured for 5 mins by microplate reader analysis. The method, boiled down:
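Compound (DMSO) preincubated 10 min at 25 C, then S-2238 (2.5 mM). OD405 monitored continuously for 5 min. Slope-based % inhibition against vehicle control.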

In another data set the target is T2, Coagulation factor XII (Homo sapiens, UniProt P00748).
T2 sequence (P00748 whole entry): T1 sequence (whole entry)
Nature of the data set: Inhibition of human factor 12a using S-2302 as substrate assessed as para-nitroaniline release preincubated for 10 mins followed by substrate addition measured after 30 mins by HPLC-UV analysis. The method, boiled down:
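FXIIa IC50 assay. Human enzyme 145 nM in Tris-Imidazole/NaCl buffer, pH 7.9, 10 min at 25 C with compound, then S-2302 (2.5 mM) for 30 min and acetic acid stop. p-NA AUC measured by HPLC-UV at 375 nm. Nine concentrations from 100 nM upward, in duplicate. Sigmoid fit of % inhibition vs log concentration by non-linear regression; values reported as mean with 95% CI.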

In data set [5] the target is Coagulation factor X (Homo sapiens) (UniProt P00742). Nature of the data set: Inhibition of human factor 10a using S-2765 as substrate at 100 uM preincubated for 10 mins followed by substrate addition measured for 5 mins by microplate reader analysis. The method, boiled down:
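Compound added from DMSO and held with enzyme 10 min at 25 C. S-2765 (1 mM) then added and OD405 followed continuously for 5 min. % inhibition = [1-(slope inhibitor/slope vehicle)]*100.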

In data set [6] the target is T3, Coagulation factor VII (Homo sapiens) (UniProt P08709).
T3 sequence (whole entry): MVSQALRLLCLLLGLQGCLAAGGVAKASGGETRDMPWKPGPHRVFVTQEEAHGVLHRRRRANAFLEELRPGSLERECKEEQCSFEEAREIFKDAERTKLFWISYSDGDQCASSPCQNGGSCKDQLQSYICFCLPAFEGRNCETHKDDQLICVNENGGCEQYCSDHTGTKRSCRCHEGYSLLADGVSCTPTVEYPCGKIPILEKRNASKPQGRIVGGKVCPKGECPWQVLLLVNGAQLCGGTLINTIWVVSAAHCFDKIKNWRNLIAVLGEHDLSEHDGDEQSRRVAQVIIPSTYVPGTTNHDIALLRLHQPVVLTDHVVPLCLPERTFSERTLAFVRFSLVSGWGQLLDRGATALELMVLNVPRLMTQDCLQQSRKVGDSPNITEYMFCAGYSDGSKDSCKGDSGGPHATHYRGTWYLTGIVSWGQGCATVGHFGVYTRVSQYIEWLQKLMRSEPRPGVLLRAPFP
The experiment in a line: Inhibition of human factor 7a using chromozymt-PA as substrate at 100 uM preincubated for 10 mins followed by substrate addition measured for 10 mins by microplate reader analysis. The procedure, abridged:
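Compound preincubated 10 min at 25 C. Chromozym t-PA (5 mM) added and OD405 monitored continuously for 10 min. Inhibition from slope ratio against vehicle.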

Chain of Plasma kallikrein (Homo sapiens) (P03952 20-390 limits assumed): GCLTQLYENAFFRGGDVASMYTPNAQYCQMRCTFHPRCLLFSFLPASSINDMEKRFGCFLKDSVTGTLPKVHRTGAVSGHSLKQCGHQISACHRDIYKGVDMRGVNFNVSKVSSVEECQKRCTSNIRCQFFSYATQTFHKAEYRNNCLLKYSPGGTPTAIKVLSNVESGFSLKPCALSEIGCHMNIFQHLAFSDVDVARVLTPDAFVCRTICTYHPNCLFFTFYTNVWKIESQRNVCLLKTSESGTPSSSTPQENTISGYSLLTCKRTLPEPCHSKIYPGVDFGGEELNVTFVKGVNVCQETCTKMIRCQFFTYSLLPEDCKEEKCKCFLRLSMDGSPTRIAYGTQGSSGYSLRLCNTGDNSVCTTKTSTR
Chain of Plasma kallikrein (Homo sapiens) (P03952 391-638 limits assumed): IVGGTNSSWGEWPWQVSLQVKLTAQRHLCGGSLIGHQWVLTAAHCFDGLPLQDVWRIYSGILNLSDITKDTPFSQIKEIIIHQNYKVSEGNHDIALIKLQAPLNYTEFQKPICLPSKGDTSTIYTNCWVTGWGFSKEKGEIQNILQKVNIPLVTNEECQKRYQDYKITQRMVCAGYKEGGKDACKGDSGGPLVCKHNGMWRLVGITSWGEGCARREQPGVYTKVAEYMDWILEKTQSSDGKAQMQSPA
Chain of Coagulation factor X (Homo sapiens) (P00742 41-179 limits assumed): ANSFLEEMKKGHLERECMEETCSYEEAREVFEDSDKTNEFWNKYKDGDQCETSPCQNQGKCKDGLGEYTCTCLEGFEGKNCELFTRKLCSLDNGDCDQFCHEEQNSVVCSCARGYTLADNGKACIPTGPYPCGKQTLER
Chain of Coagulation factor X (Homo sapiens) (P00742 235-488 limits assumed): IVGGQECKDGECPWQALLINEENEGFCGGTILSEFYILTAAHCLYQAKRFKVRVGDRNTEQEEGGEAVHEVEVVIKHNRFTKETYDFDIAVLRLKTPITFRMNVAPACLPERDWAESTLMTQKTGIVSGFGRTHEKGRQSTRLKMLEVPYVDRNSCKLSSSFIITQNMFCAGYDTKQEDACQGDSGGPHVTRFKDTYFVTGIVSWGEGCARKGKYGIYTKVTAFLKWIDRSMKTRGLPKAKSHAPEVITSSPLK

On to `O=C(Nc1ccccc1)c1cc2cc(CN3CCCCC3)ccc2oc1=O`, for which the solubility (in general, the concentration that dissolves in the medium under given conditions) in data set [1] is 700 µg/mL (≈ 1930 µM). Moreover, the inhibition – broadly, the drop in the measured response relative to a control, in per cent – in data set [2] came out at 28%.
Take `O=C(Nc1cc(Cl)ccc1O)c1cc2cc(Cl)cc(Br)c2oc1=O`: the inhibition is under 10% in data set [3]; under 10% in data set [4]; under 10% in data set [5]; under 10% in data set [6]; 99% in data set [2]. In addition, on Coagulation factor XII, the IC50 (as a rule, the midpoint of a concentration-inhibition curve) was 5 µM. The molecule further returned a solubility in data set [1] of 0.1 µg/mL (≈ 0.233 µM).
As for `Cl.NCc1ccc2oc(=O)c(C(=O)Nc3ccccc3)cc2c1`, the solubility in data set [1] stood at 9900 µg/mL. Besides, in data set [2], the inhibition turned out to be 26%.
With `O=C(Nc1ccc(O)cc1)c1cc2cc(Cl)cc(Br)c2oc1=O`, the inhibition is under 10% in data set [3]; under 10% in data set [4]; under 10% in data set [5]; under 10% in data set [6]; 90% in data set [2]. Also, the IC50 on Coagulation factor XII was determined as 41 µM. The molecule also had a solubility in data set [1] of 1.5 µg/mL (≈ 3.8 µM).
With `O=C(Nc1ccccc1)c1cc2cc(CO)ccc2oc1=O`, the concentration in solution in data set [1] (solubility) was 52 µg/mL (≈ 176 µM). Also, the inhibition in data set [2] came to 14%.
`O=C(NCCN1CCOCC1)c1cc2cc(Cl)cc(Cl)c2oc1=O`: in data set [1], the concentration in solution (solubility) came to 400 µg/mL (≈ 1080 µM). The inhibition in data set [2] was 20%.
`NCCNC(=O)c1cc2cc(Cl)cc(Br)c2oc1=O.O=C(O)C(F)(F)F`: the solubility in data set [1] stood at 61900 µg/mL. In addition, the inhibition in data set [2] came out at 23%.
For `CN(C)CCNC(=O)c1cc2cc(Br)cc(Br)c2oc1=O`, in that order: 3000 µg/mL (≈ 7180 µM) and 30%.
Turning to `O=C(NCCN1CCOCC1)c1cc2cc(Cl)cc(Br)c2oc1=O`, in data set [1], the solubility came to 400 µg/mL (≈ 962 µM). In addition, the inhibition in data set [2] is 17%.
Regarding `O=C(Nc1ccc(Cl)cc1O)c1cc2cc(Cl)cc(Br)c2oc1=O`, the inhibition was under 10% in data set [3]; under 10% in data set [4]; under 10% in data set [5]; under 10% in data set [6]; 99% in data set [2]. Moreover, the IC50 at Coagulation factor XII was 8 µM. Moreover, the concentration in solution in data set [1] (solubility) was 0.11 µg/mL (≈ 0.256 µM).
Turning to `O=C(Nc1ccccc1O)c1cc2cc(Cl)cc(Br)c2oc1=O`, the inhibition was under 10% in data set [3]; under 10% in data set [4]; under 10% in data set [5]; under 10% in data set [6]; 99% in data set [2]. The IC50 at Coagulation factor XII amounted to 7 µM. Further, the concentration in solution in data set [1] (solubility) was 0.71 µg/mL (≈ 1.8 µM).
`O=C(O)c1cc(Cl)ccc1NC(=O)c1cc2cc(Cl)cc(Br)c2oc1=O`: the concentration in solution in data set [1] (solubility) was 36 µg/mL (≈ 78.8 µM). Moreover, the inhibition in data set [2] worked out at 75%.
As for `O=C(NCCN1CCOCC1)c1cc2cc(Br)cc(Br)c2oc1=O`, in data set [1], the solubility is 500 µg/mL (≈ 1090 µM). Further, the inhibition in data set [2] came to 14%.
For `CN(C)CCNC(=O)c1cc2cc(Cl)cc(Br)c2oc1=O`, in that order: 2400 µg/mL (≈ 6420 µM) and 26%.
With `O=C(Nc1ccccc1)c1cc2cc(CN3CCOCC3)ccc2oc1=O`, the solubility in data set [1] is 48 µg/mL (≈ 132 µM). Moreover, the inhibition in data set [2] is 18%.
For `CN(C)CCNC(=O)c1cc2cc(Cl)cc(Cl)c2oc1=O`, in that order: 2200 µg/mL (≈ 6680 µM) and 29%.
As for `O=C(Nc1ccccc1)c1cc2cc(Cl)cc(Br)c2oc1=O`, the inhibition in data set [3] is under 10%; in data set [4], under 10%; in data set [5], under 10%; in data set [6] it was under 10%; in data set [2], 90%. The IC50 on Coagulation factor XII stood at 16 µM. The same molecule yielded a solubility in data set [1] of 0.59 µg/mL (≈ 1.56 µM).
In the case of `O=C(Nc1cccc(O)c1)c1cc2cc(Cl)cc(Br)c2oc1=O`, the inhibition is under 10% in data set [3]; under 10% in data set [4]; under 10% in data set [5]; under 10% in data set [6]; 90% in data set [2]. Further, the IC50 at Coagulation factor XII came out at 34 µM. Further, the solubility in data set [1] stood at 1.4 µg/mL (≈ 3.55 µM).
For the molecule `O=C(Nc1ccccc1)c1cc2cc(CN3CCCC3)ccc2oc1=O`, the solubility in data set [1] was 3400 µg/mL (≈ 9760 µM). Moreover, the inhibition in data set [2] is 21%.
For `CCN(CC)Cc1ccc2oc(=O)c(C(=O)Nc3ccccc3)cc2c1`, in that order: 2900 µg/mL (≈ 8280 µM) and 14%.

Values taken from ChEMBL document CHEMBL3763081, “Synthesis, evaluation and structure-activity relationship of new 3-carboxamide coumarins as FXIIa inhibitors” (Eur J Med Chem, 2016).
